This is an account of results in ChEMBL document CHEMBL1124832, “Functionalized congener approach for the design of novel muscarinic agents. Synthesis and pharmacological evaluation of N-methyl-N-[4-(1-pyrrolidinyl)-2-butynyl] amides” (J Med Chem, 1990).

A value given as a limit tells only on which side of the number the result lay.

The target of experiment [1] is T1, Muscarinic acetylcholine receptor M4 (Rattus norvegicus) (UniProt P08485).
T1 sequence (whole entry): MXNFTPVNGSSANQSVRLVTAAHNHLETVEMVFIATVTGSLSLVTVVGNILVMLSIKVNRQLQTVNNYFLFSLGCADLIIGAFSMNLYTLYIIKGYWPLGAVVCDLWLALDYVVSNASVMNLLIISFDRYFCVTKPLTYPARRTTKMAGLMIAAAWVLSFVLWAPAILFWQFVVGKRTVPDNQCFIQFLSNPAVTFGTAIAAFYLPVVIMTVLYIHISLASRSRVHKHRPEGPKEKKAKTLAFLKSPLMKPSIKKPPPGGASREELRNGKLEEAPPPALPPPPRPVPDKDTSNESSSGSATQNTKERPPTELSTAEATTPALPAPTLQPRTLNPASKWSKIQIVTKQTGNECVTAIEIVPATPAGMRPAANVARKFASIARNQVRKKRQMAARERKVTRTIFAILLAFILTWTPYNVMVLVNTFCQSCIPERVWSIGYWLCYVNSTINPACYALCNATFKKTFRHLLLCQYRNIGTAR
Briefly: Percent inhibition against muscarinic acetylcholine receptor M4 from NG108-15 cell line. Type of experiment: cell-based. On the set-up: concentration or dose not given beside the values. Put shortly:
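NG108-15 cells grown to 90% confluence and preincubated 10 min at 37 °C in 1 mM IBMX in DMEM-Hepes. Compound (100 µM final) and PGE1 (5 µM final) were added for 15 min at 37 °C. cAMP was extracted in 0.1 N HCl for 30 min at room temperature, lyophilized and measured by radioimmunoassay. Reported as percent inhibition versus no-compound control; three trials in triplicate.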

The subject of the next experiment is SK-N-SH. Description: Percent inhibition of stimulation of PI turnover of Oxotremorine M (100 uM) in SK-N-SH cells at 100 uM. Format: functional, Homo sapiens.
For experiment [2], the target named is Muscarinic acetylcholine receptor M3 (Homo sapiens) (UniProt P20309). Description: Percent binding affinity at muscarinic acetylcholine receptor M3 from SK-N-SH human neuroblastoma cells in presence of [3H]NMS. Format: cell-based. Put shortly:
(§1)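 Crude membranes from confluent cells, lysed in 2 mM Tris-HCl (pH 7.1)/1 mM EDTA, homogenized, spun at 50000 g and stored at -70 °C. Membranes (150-300 µg protein) incubated 90 min at 37 °C with 0.5 nM [3H]NMS and 100 µM compound in DMEM-Hepes, then filtered on GF/B. Nonspecific binding taken with 1 µM atropine. Reported as percent displacement; two or three trials in triplicate.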

Experiment [3] deals with T1, Muscarinic acetylcholine receptor M4 (Rattus norvegicus). Briefly: Binding affinity at muscarinic acetylcholine receptor M4 from NG108-15 cell line in presence of [3H]-NMS. Format: cell-based. Put shortly: as §1
For experiment [4], the target named is Muscarinic acetylcholine receptor M3 (Homo sapiens) (UniProt P20309). Description: Percent increase in [3H]myo-inositol at muscarinic acetylcholine receptor M3 from SK-N-SH human neuroblastoma cells. Format: cell-based. More on the design: concentration or dose not given beside the values. Put shortly: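 SK-N-SH cells grown in DMEM with 10% newborn calf serum and plated at 100000 cells/well. After 24 h they were labeled overnight with [3H]-myo-inositol (2 µCi/well). Cells were rinsed and preincubated 5 min at 37 °C in 10 mM LiCl DMEM-Hepes, then exposed to 100 µM final compound for 30 min at 37 °C. Reported as percent increase relative to oxotremorine M (100%); two or three trials in triplicate.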
Muscarinic acetylcholine receptor M3 (Homo sapiens), sequence (P20309 whole entry, looked up): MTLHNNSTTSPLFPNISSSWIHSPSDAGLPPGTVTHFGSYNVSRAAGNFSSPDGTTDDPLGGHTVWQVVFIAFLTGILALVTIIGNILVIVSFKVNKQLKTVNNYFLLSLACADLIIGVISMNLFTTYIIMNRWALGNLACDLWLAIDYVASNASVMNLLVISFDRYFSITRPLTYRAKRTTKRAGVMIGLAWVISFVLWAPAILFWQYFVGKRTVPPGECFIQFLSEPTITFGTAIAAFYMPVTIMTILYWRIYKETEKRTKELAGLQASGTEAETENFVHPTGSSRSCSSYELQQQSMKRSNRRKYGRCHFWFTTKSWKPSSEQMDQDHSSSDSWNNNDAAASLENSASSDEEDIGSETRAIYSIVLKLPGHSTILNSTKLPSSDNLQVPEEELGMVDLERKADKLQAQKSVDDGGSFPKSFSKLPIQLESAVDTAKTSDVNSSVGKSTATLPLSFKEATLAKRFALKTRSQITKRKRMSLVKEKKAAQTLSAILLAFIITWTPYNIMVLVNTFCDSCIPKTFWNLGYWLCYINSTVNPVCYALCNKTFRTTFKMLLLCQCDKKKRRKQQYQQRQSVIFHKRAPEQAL

The target in experiment [5] is Muscarinic acetylcholine receptor. Description: Binding affinity was determined using [3H]-NMS for Muscarinic acetylcholine receptor in SK-N-SH neuroblastoma cells. Format: cell-based, Homo sapiens. The essentials: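 SK-N-SH crude membranes from hypotonic lysis (2 mM Tris-HCl pH 7.1, 1 mM EDTA), 50000 g pellets. Competition used varied compound concentrations with 1 nM [3H]NMS in DMEM-Hepes, 60 min at 37°C, then GF/B filtration. Atropine defined nonspecific binding. Ki was obtained by Cheng-Prusoff from the [3H]NMS Kd (saturation, 10 min at 37°C). Means ± SEM of three determinations in duplicate.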

A word on the Inhibition: it is the percentage by which the read-out fell short of the control. Take `CN(CC#CCN1CCCC1)C(=O)CCCCN.O=C(O)C(F)(F)F.O=C(O)C(F)(F)F`: the Activity in experiment [1] was 15.8%; in experiment [4] it was < 1%. The compound also yielded an Inhibition in the experiment with SK-N-SH of 44%. In addition, the Affinity was determined as 34.4% in experiment [2] and 22.4% in experiment [3].

Turning to `CN(CC#CCN1CCCC1)C(=O)CCN.O=C(O)C(F)(F)F.O=C(O)C(F)(F)F`, the Activity in experiment [1] was 20.8%; in experiment [4], < 1%. In addition, the Inhibition with SK-N-SH is 20%. Besides, the Affinity came to 18.1% in experiment [2] and 15.1% in experiment [3].

Regarding `CC(=O)NCCC(=O)N(C)CC#CCN1CCCC1.O=C(O)C(=O)O`, the Activity in experiment [1] is 10.2%; in experiment [4], < 1%. Besides, in the experiment with SK-N-SH, the Inhibition amounted to 43%. The Affinity was 67.4% in experiment [2] and 67.7% in experiment [3].

Regarding `CN(CC#CCN1CCCC1)C(=O)CCCCCN.O=C(O)C(F)(F)F.O=C(O)C(F)(F)F`, the values for the Activity in experiment [1] and in experiment [4] were 14.3% and < 1%, respectively. For the same compound, the Inhibition in the experiment with SK-N-SH is reported as 47%. Besides, the figures for the Affinity in experiment [2] and in experiment [3] were 55.9% and 37.9%, respectively.

A word on the Ki: it is the equilibrium dissociation constant of an inhibitor or competing ligand from its target. As to `CN(CC#CCN1CCCC1)C(=O)CCCCCCN.O=C(O)C(F)(F)F.O=C(O)C(F)(F)F`, the results for the Activity in experiment [1] and in experiment [4] were 3% and < 1%, respectively. The Ki in experiment [5] worked out at 6.7 µM. The results for the Affinity in experiment [2] and in experiment [3] were 81.9% and 72.1%, respectively.

As for `CN(CC#CCN1CCCC1)C(=O)CCCCCCCN.O=C(O)C(F)(F)F.O=C(O)C(F)(F)F`, the Activity in experiment [1] and in experiment [4] was < 1% in each case. Moreover, the Ki in experiment [5] amounted to 1.4 µM. The Affinity is 93.7% in experiment [2] and 92.3% in experiment [3].
